Measurements: paper PMC12508127 (Nature Communications, 2025)
Converted amounts (≈) assume the structure as drawn. Read-outs that look alike come from different tables or passages of the source.

Experiments:
[1] = test system: FHB (Fusarium graminearum); details: in vivo
[2] = test system: zebrafish (Brachydanio rerio H-B.); assay: Acute toxicity zebrafish, static test; assay type: in vivo
Summary of the method: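 Juvenile zebrafish (not sexually mature) held at 22–23 °C on a 16–8 h light-dark cycle. Static exposure followed the national fish acute toxicity guideline. Definitive test used 1.20, 1.00, 0.833, 0.694, 0.578 and 0.482 mg a.i./L, with dechlorinated tap water as blank control. One replicate of 10 fish per group.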

[3] = test system: Fusarium pseudograminearum; assay type: cell-based
[4] = test system: deoxynivalenol (DON) content; assay type: in vivo, wheat; details: field; for DON content: wheat flour
WPM (Erysiphe graminis) = assay type: in vivo; details: WPM field trial, 187.5 g a.i./ha
[5] = Average thousand grain weight and yield increase, FHB field trial; assay type: in vivo, wheat; details: 150 g a.i./ha
Summary of the method: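 Field plots (20 m2) in Huai'an, wheat variety yannong 1212, with Fusarium graminearum head blight. Test compound as 10% emulsifiable concentrate at 112.5, 150 and 180 g a.i./ha, sprayed at early and peak anthesis. Commercial fungicides served as positive controls and water as negative control. Five-point sampling, 100 mature spikes per point, pooled, air-dried and threshed. 1000 random grains weighed, three replicates per treatment.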

ScSDH = ScSDH (Saccharomyces cerevisiae, UniProt P21801+P33421+P37298+Q00711); assay: SDH activity assay; assay type: biochemical
Alternaria solani = assay type: cell-based; details: 1.56 mg/L
Fusarium oxysporum = assay type: cell-based; details: 1.56 mg/L
Ustilaginoidea virens = assay type: cell-based; details: 1.56 mg/L
[6] = test system: cucumber powdery mildew (CPM, Sphaerotheca fuliginea); details: in vivo
Sclerotinia sclerotiorum = assay type: cell-based; details: 1.56 mg/L
porcine SDH = porcine SDH (Sus scrofa, UniProt A5GZW8+D0VWV4+Q007T0); assay: SDH activity assay; assay type: biochemical; details: read-out: Ki, Porcine; inhibition constant against porcine SDH
Alternaria alternata = assay type: cell-based; details: 1.56 mg/L
Exserohilum turcicum = assay type: cell-based; details: 1.56 mg/L
Phytophthora infestans = assay type: cell-based
Fusarium graminearum = assay type: cell-based
[7] = test system: wheat powdery mildew (WPM, Erysiphe graminis); assay type: in vivo; details: greenhouse
Phytophthora capsica = assay type: cell-based; details: 1.56 mg/L

Sequence of ScSDH (Q00711 29-640): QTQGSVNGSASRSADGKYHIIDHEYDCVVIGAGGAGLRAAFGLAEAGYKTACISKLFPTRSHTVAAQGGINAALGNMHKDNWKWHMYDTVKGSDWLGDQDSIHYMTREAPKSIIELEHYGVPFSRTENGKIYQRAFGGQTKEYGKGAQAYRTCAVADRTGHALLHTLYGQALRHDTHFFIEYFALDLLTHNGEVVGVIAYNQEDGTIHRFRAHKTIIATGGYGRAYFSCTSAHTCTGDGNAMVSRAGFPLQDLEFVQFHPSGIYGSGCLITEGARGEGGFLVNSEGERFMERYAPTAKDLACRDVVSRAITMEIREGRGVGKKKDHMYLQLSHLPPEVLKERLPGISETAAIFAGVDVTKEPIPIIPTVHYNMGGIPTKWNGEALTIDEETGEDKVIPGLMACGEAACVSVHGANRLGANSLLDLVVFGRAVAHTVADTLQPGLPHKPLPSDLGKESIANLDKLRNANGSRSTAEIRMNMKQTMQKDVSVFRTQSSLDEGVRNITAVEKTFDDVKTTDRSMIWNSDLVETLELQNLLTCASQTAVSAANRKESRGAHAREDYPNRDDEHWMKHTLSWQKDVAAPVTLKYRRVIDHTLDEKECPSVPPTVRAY
Sequence of ScSDH (P21801 21-266): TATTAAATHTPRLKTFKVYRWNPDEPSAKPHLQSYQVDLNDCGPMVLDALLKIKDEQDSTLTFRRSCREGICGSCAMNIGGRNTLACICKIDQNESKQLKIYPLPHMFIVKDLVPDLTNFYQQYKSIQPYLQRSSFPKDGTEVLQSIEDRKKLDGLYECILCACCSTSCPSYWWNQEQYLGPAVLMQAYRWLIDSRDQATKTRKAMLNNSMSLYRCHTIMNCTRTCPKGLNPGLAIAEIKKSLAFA
Sequence of ScSDH (P33421 51-198): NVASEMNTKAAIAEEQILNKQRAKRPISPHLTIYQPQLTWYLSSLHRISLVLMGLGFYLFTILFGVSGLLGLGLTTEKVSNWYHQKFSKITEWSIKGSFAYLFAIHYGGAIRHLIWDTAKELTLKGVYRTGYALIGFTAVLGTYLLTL
Sequence of ScSDH (P37298 32-181): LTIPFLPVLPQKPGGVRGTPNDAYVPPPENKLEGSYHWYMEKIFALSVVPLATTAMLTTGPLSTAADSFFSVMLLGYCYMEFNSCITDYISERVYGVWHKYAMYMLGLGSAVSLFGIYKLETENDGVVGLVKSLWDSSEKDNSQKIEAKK
Sequence of porcine SDH (Q0QF01 43-664 partner): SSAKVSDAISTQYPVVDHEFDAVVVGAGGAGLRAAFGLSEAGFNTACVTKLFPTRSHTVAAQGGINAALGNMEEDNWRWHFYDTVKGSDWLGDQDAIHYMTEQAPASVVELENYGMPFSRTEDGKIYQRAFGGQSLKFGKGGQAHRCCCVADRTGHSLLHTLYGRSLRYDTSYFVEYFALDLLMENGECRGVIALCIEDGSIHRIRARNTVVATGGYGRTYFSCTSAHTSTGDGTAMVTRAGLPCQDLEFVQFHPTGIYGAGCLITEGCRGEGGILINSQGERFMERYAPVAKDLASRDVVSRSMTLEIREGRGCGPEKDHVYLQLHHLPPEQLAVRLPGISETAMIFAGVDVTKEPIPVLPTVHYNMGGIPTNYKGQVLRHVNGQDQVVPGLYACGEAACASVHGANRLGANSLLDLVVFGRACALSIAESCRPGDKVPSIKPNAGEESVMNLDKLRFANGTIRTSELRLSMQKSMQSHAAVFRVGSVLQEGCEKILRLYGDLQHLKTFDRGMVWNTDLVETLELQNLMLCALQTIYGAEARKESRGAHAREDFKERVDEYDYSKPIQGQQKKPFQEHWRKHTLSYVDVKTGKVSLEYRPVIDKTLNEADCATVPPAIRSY
Sequence of porcine SDH (Q007T0 29-280): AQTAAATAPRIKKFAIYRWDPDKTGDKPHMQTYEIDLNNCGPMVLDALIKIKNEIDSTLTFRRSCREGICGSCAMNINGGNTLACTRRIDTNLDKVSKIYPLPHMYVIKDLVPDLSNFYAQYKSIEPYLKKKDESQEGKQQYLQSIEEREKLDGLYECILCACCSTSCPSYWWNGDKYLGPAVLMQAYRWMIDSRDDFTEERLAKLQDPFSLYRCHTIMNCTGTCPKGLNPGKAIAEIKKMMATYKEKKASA
Sequence of porcine SDH (D0VWV4 30-169): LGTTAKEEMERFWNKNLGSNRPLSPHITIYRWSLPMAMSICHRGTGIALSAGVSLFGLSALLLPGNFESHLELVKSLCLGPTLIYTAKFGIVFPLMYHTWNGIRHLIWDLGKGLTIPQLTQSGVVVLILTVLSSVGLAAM
Sequence of porcine SDH (A5GZW8 57-159 limits assumed): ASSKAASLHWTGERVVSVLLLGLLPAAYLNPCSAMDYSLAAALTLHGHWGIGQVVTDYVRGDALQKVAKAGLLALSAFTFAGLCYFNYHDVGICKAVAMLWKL

OCC1=C[C@H](N[C@H]2C[C@H](CO)[C@@H](O[C@@H]3O[C@H](CO)[C@@H](O)[C@H](O)[C@H]3O)[C@H](O)[C@H]2O)[C@H](O)[C@@H](O)[C@@H]1O [validamycin]
Control efficiency (%) [1]: 48.42%

C=C(CN(C(=O)c1c(C(F)F)nn(C)c1F)C1CC1)c1ccc(Cl)cc1Cl [E8, enprocymid]
Toxicity level ([2]; by LC50 (96 h)): moderately toxic | LC50 (96 h) ([2]; static test, 96 h): 1.01 mg a.i./L | inhibition rate (%), Fp [3]: 85.33% | DON inhibition rate (%) ([4]; 150 g a.i./ha): 86.05% | DON inhibition rate (%) ([4]; 180 g a.i./ha): 89.40% | DON content ([4]; 150 g a.i./ha): 217.5 µg/kg | DON content ([4]; 180 g a.i./ha): 165.3 µg/kg | Control efficiency (%) (WPM (Erysiphe graminis)): 92.38% | Control efficiency (%) [1]: 88.81% | Yield increase rate (%) [5]: 10.18% | potency relative to PYD (IC50) (ScSDH; E8 IC50 vs PYD IC50, ScSDH): ~1.3 fold | IC50 (ScSDH; against ScSDH): 30 ± 3 nM | Species selectivity (ScSDH; ratio of Ki for porcine SDH and ScSDH): 14.78 | Ki (ScSDH; read-out: Ki, Yeast, inhibition constant against ScSDH): 19 ± 1 nM | inhibition rate (%), As (Alternaria solani): 80.00% | inhibition rate (%), Fo (Fusarium oxysporum): 87.33% | inhibition rate (%), Uv (Ustilaginoidea virens): 100.00% | EC50 [6]: 0.5431 mg/L (≈ 1.3 µM) | inhibition rate (%), Ss (Sclerotinia sclerotiorum): 74.67% | Ki (porcine SDH): 281 ± 14 nM | inhibition rate (%), Aa (Alternaria alternata): 95.67% | inhibition rate (%), Et (Exserohilum turcicum): 100.00% | inhibition rate (%), Pi (Phytophthora infestans): 81.97% | inhibition rate (%), Fg (Fusarium graminearum): 97.31% | EC50 ([7]; WPM): 0.0462 mg/L (≈ 0.11 µM) | activity against WPM relative to PYD [7]: over 20 fold | inhibition rate (%), Pc (Phytophthora capsica): 76.33%

CC(C)(C)C(O)(CCc1ccc(Cl)cc1)Cn1cncn1 (centres unmarked) [tebuconazole]
Control efficiency (%) [1]: 84.45%
